Published values from different studies.
Each line is one published result; the experiments were not run side by side.
PIK3C2G: Phosphatidylinositol 3-kinase C2 domain-containing subunit gamma (PIK3C2G, Homo sapiens, UniProt O75747)
PKN1: Serine/threonine-protein kinase N1 (PKN1, Homo sapiens, UniProt Q16512)

| SMILES | target | observed | mode | technique | tested at | endpoint | value |
| --- | --- | --- | --- | --- | --- | --- | --- |
| COc1ncccc1-c1cnn2ccc(N3CCN(C(=O)OC(C)C)CC3)nc12 | PIK3C2G | binding |  | competition with immobilised ligand | 1 µM | remaining binding | 94% |
| Nc1ncc(-c2nc(N3CCOCC3)nc(N3CCOCC3)n2)c(C(F)F)n1 | PIK3C2G | binding |  | competition with immobilised ligand | 10 µM | remaining binding | 0.75% |
| CCOC(=O)c1ccc(OC(=O)CCCCCNC(=N)N)cc1 | Matrix metalloproteinase-9 (MMP9, Homo sapiens, UniProt P14780, Q279R) | enzyme activity | inhibitor |  | 10 µM | inhibition | 13% |
| O=c1[nH]c2ccccc2n1C1CCN(Cc2ccc(-c3nc4cc5nc[nH]c5cc4nc3-c3ccccc3)cc2)CC1 | PKN1 | enzyme activity | inhibitor |  | 1 µM | activity vs control | 77% |
| CN1CCC(C(c2ccccc2)c2ccccc2)CC1 | Histamine H1 receptor (HRH1, Homo sapiens, UniProt P35367) | binding |  |  |  | koff | 0.133 s⁻¹ |
| Cc1nn(C)cc1-c1nc2c(N3CCN(Cc4ccc(Cl)cc4)CC3)c(Cl)cnc2[nH]1 | Cyclin-dependent kinase 18 (CDK18, Homo sapiens, UniProt Q07002) | binding |  | competition with immobilised ligand | 1 µM | remaining binding | 100% |
| COc1ccc2c(c1)/C(=C/c1cnc[nH]1)C(=O)N2 | PKN1 | enzyme activity | inhibitor |  | 1 µM | activity vs control | 55% |
| CN(C)C(=O)COC(=O)Cc1ccc(OC(=O)c2ccc(NC(=N)N)cc2)cc1 | Cathepsin L2 (CTSV, Homo sapiens, UniProt O60911) | enzyme activity | inhibitor |  | 10 µM | inhibition | 1% |
| CN1CC[C@]2(C)c3cc(OC(=O)Nc4ccccc4)ccc3N(C)[C@H]12 | Muscarinic acetylcholine receptor M4 (CHRM4, Homo sapiens, UniProt P08173) | ligand displacement |  | radioligand | 10 µM | inhibition | 0% |
| N#C/C(=C\c1ccc(O)c(O)c1)C(N)=S | PKN1 | enzyme activity | inhibitor |  | 1 µM | activity vs control | 69% |
